# Key:
# Format in all cases: functional, cell-based
# MCF7 = assay: Cytotoxicity against human MCF7 cells assessed as growth inhibition after 72 hrs by MTT assay; details: MCF7, 72 h
# How it was run: (§1)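 MTT read-out of cell growth, method as in an earlier report. IC50 is the concentration giving 50% inhibition of cell growth. Etoposide and cisplatin were run as positive controls.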
# [1] = Cytotoxicity against human HONE1 cells assessed as growth inhibition after 72 hrs by MTT assay; details: HONE1, 72 h; how it was run: as §1
# P388 = assay: Cytotoxicity against mouse P388 cells assessed as growth inhibition after 72 hrs by MTT assay; details: P388, 72 h; how it was run: as §1
# HT-29 = assay: Cytotoxicity against human HT-29 cells assessed as growth inhibition after 72 hrs by MTT assay; details: HT-29, 72 h; how it was run: as §1
SMILES,IC50 (MCF7),IC50 [1],IC50 (P388),IC50 (HT-29)
COc1cc([C@@H]2c3cc4c(cc3[C@@H](O[C@@H]3O[C@@H]5CO[C@@H](C)O[C@H]5[C@H](O)[C@H]3O)[C@H]3COC(=O)[C@H]23)OCO4)cc(OC)c1O [ETOPOSIDE],2.2 µM,1.2 µM,1.3 µM,2 µM
CC(=O)O[C@H]1[C@H](OC(C)=O)[C@]2(C)O[C@]3(COC(=O)C3)C[C@H](OC(=O)c3ccccc3)[C@]2(C)[C@H]2CCC=C(C)[C@]12C,6 µM,4.2 µM,5.2 µM,4.1 µM
CC1=CCC[C@H]2[C@@]1(C)[C@@H](OC(=O)c1ccccc1)[C@H](OC(=O)C(O)C(C)C)[C@](C)(O)[C@]2(C)/C=C/C1=CC(=O)OC1 (stereo partly specified),7.7 µM,3.9 µM,7.1 µM,6.4 µM
CC1=CCC[C@H]2[C@@]1(C)[C@@H](OC(=O)c1cccnc1)[C@H](OC(=O)c1ccccc1)[C@]1(C)O[C@]3(COC(=O)C3)C[C@H](OC(=O)c3cccnc3)[C@]21C,5.7 µM,3.5 µM,5.8 µM,4.7 µM
